Here are results for seven compounds from ChEMBL document CHEMBL1142699 (J Med Chem, 2005).

The target in test [1] is Nociceptin receptor (Cavia porcellus) (UniProt P47748). Nature of the test: Antagonistic potency against N/OFQ in electrically evoked contractions of guinea pig ileum at 10 uM. The format is functional, tissue-based.
Test [2] concerns the target Nociceptin receptor (Mus musculus) (UniProt P35377). As to the kind of experiment: (§1) Inhibition of electrically evoked contraction of mouse vas deferens. It is filed as functional. In short, it runs like this:
(§2)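 Vas deferens from male Swiss mice (25-30 g), in Mg2+-free Krebs at 33 °C under 0.3 g resting tension. Field-stimulated with 1 ms supramaximal pulses at 0.05 Hz; twitches recorded isotonically. After ~1 h equilibration, cumulative concentration-response curves in 0.5 log steps. […] 5-8 experiments.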

Test [3] concerns the target Nociceptin receptor (Cavia porcellus) (UniProt P47748). Nature of the test: Inhibition of electrically evoked contraction of guinea pig ileum at 10 uM. It is filed as functional, tissue-based.
The target of test [4] is Nociceptin receptor (Mus musculus) (UniProt P35377). As to the kind of experiment: Antagonistic potency against N/OFQ in electrically evoked contraction of mouse vas deferens at 10 uM. The format is functional, tissue-based. In short, it runs like this:
(§3)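 Male Swiss mice (25-30 g). Vas deferens in 5 mL baths of Mg2+-free Krebs at 33 °C, 0.3 g tension, field-stimulated with supramaximal 1 ms pulses at 0.05 Hz, isotonic recording.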

In test [5] the target is Nociceptin receptor (Cavia porcellus) (UniProt P47748). Nature of the test: Maximal inhibition of electrically evoked contraction of guinea pig ileum at 10 uM. It is filed as functional, tissue-based.
The target of test [6] is Nociceptin receptor (Mus musculus) (UniProt P35377). Nature of the test: Maximal inhibition of electrically evoked contraction of mouse vas deferens at 10 uM. It is filed as functional, tissue-based.
Test [7] deals with T1, Nociceptin receptor (Homo sapiens, UniProt P41146). As to the kind of experiment: Agonist potency against GTPgammaS binding in CHO cell membranes expressing the human NOP receptor (CHOhNOP).
Test [8] deals with Nociceptin receptor (Cavia porcellus) (UniProt P47748). As to the kind of experiment: Antagonistic potency against N/OFQ in electrically evoked contractions of guinea pig ileum at 1 uM. The format is functional, tissue-based.
The target is the same in test [9]. Nature of the test: Inhibition of electrically evoked contraction of guinea pig ileum; Effect evident only in some tissues. It is filed as functional, tissue-based. The settings on record: filed as agonist.
Test [10] addresses Nociceptin receptor (Mus musculus) (UniProt P35377). As to the kind of experiment: Inhibition of electrically evoked contraction of mouse vas deferens; Effect evident only in some tissues. The format is functional. The note with it: filed as agonist.
The target is the same in test [11]. Nature of the test: Antagonistic potency against N/OFQ in electrically evoked contraction of mouse vas deferens at 1 uM. It is filed as functional, tissue-based. In outline:
as §3

Test [12] has as its target Nociceptin receptor (Cavia porcellus) (UniProt P47748). Nature of the test: Maximal inhibition of electrically evoked contraction of guinea pig ileum; Effect evident only in some tissues. The format is functional, tissue-based. The settings on record: filed as agonist.
The target in test [13] is Nociceptin receptor (Mus musculus) (UniProt P35377). Nature of the test: Maximal inhibition of electrically evoked contraction of mouse vas deferens; Effect evident only in some tissues. The format is functional. The settings on record: filed as agonist.
Test [14] deals with T1, Nociceptin receptor. As to the kind of experiment: Receptor binding affinity for recombinant human N/OFQ peptide receptor (NOP) expressed in chinese hamster ovary cells. It is filed as cell-based, CHO.
For test [15], the target named is T1, Nociceptin receptor. Nature of the test: Inhibition of forskolin stimulated cAMP levels in CHO cells expressing the human NOP receptor (CHOhNOP). Background: Cyclic AMP is a second messenger, typically raised through Gs and lowered through Gi signalling.
In test [16] the target is T1, Nociceptin receptor. As to the kind of experiment: Agonist potency against GTPgammaS binding in CHO cell membranes expressing the human NOP receptor (CHOhNOP) at 0.1 uM. In short, it runs like this:
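CHOhNOP membranes (20 µg) incubated 1 h at 30 °C with gentle shaking in 50 mM Tris-HCl, 1 mM MgCl2, 100 mM NaCl, 0.2 mM EGTA, 1 mg/mL BSA, 150 µM bacitracin, 10 µM peptidase inhibitors, 100 µM GDP, 150 pM GTPγ[35S]. Nonspecific binding with 10 µM GTPγS; vacuum filtration. Data as stimulation factors (ligand/basal specific DPM); pEC50 derived.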
Background: Binding of GTPγS marks nucleotide exchange on a G protein.

In test [17] the target is T1, Nociceptin receptor. Nature of the test: Inhibition of forskolin stimulated cAMP levels in CHO […] expressing the human NOP receptor (CHOhNOP). The format is functional, cell-based.
The target in test [18] is Nociceptin receptor (Mus musculus) (UniProt P35377). As to the kind of experiment: Inhibition of electrically evoked contraction of mouse vas deferens at 10 uM. The format is functional.
The target of test [19] is T1, Nociceptin receptor. As to the kind of experiment: Antagonistic potency against N/OFQ induced GTPgammaS binding to human NOP receptor expressed in CHO cell membranes at 0.1 uM. It is filed as functional.
The target of test [20] is T1, Nociceptin receptor. The settings on record: CHO.
The target in test [21] is T1, Nociceptin receptor. As to the kind of experiment: Agonist potency against GTPgammaS binding in CHO cell membranes expressing human NOP receptor (CHOhNOP). In outline:
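Membranes from CHO cells stably expressing human NOP, homogenized in 50 mM Tris-HCl/0.2 mM EGTA. 20 µg homogenate, 1 h at 30 °C. Buffer: Tris-HCl, 1 mM MgCl2, 100 mM NaCl, 0.2 mM EGTA, BSA, bacitracin, 10 µM peptidase inhibitors, 100 µM GDP, 150 pM GTPγ[35S]. Nonspecific binding defined with 10 µM GTPγS.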

In test [22] the target is Nociceptin receptor (Mus musculus, UniProt P35377). Described as §1. The format is functional. In short, it runs like this:
as §2

Structures are written as SMILES. The source made the active and inactive calls. No cut-off for these calls is given here. Numbered stars: 1 amine (or outer) side, 2 acyl side, 3 side chain; on linkers, the order of the positions; unused ones are H or OH. Square brackets hold non-standard residues; d marks the D form. Peptide text beside a SMILES is read from it. X1 = N[C@@H](Cc1ccccc1)CN(CC(=O)[*:2])[*:1]; Phe(4-F) = N[C@@H](Cc1ccc(F)cc1)C(=O)O

Sequence of Nociceptin receptor (Cavia porcellus) (P47748 whole entry): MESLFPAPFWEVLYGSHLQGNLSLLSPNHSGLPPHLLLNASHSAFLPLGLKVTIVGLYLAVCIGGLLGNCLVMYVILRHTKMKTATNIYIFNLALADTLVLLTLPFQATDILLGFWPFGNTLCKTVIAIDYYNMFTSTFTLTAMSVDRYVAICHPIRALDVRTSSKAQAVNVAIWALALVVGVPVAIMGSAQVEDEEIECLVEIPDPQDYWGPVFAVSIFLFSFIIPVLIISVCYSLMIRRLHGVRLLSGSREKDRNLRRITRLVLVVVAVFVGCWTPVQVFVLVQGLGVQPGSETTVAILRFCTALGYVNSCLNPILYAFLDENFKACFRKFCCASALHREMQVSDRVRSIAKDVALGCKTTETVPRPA
T1 sequence (P41146 whole entry): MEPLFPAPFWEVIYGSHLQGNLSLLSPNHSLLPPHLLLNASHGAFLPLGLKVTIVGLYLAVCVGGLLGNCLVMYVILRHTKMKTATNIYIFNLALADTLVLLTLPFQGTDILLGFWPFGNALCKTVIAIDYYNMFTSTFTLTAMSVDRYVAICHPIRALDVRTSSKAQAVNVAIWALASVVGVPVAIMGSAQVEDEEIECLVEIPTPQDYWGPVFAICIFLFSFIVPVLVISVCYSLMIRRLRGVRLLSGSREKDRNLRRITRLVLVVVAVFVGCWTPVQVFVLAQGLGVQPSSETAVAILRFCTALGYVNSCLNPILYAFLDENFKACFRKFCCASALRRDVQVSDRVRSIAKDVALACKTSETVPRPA
Sequence of Nociceptin receptor (Mus musculus) (P35377 whole entry): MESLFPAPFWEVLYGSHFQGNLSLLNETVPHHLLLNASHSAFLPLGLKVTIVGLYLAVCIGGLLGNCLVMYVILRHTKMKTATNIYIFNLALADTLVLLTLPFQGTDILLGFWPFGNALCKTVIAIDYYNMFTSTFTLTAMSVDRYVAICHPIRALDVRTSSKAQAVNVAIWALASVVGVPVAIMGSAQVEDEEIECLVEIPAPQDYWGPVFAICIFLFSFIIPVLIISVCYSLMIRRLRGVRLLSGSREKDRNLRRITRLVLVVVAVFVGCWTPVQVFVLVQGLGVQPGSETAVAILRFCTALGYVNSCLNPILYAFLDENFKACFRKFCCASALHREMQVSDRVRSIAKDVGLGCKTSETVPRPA
Sequence of Nociceptin receptor (Mus musculus, UniProt P35377) (P35377 whole entry): as above

As a reminder, the pKb is the negative decadic logarithm of the Kb, by convention in mol/L. A higher pKb goes with a small Kb. Consider `CC(C)C[C@H](NC(=O)[C@H](CCCCN)NC(=O)[C@H](CCCN=C(N)N)NC(=O)[C@H](C)NC(=O)[C@H](CO)NC(=O)[C@H](CCCCN)NC(=O)[C@H](CCCN=C(N)N)NC(=O)[C@H](C)NC(=O)CNC(=O)[C@@H](NC(=O)[C@H](Cc1ccccc1)NC(=O)CNC(=O)CNC(=O)CNCc1ccccc1)[C@@H](C)O)C(=O)N[C@@H](C)C(=O)N[C@@H](CC(N)=O)C(=O)N[C@@H](CCC(N)=O)C(N)=O`, for which the pKb in test [1] worked out at 6.21; in [4], 6.07. The “Log EC50” value in test [2] and in test [3] was “inactive” throughout. For the same compound, the Emax result in test [5] and in test [6] was “inactive” each time.

By EC50 is commonly meant the midpoint of the concentration-response curve. A high value points to a less potent agent. The term Ki denotes the equilibrium dissociation constant of an inhibitor or competing ligand from its target. As for `CC(C)C[C@H](NC(=O)[C@H](CCCCN)NC(=O)[C@H](CCCN=C(N)N)NC(=O)[C@H](C)NC(=O)[C@H](CO)NC(=O)[C@H](CCCCN)NC(=O)[C@H](CCCN=C(N)N)NC(=O)[C@H](C)NC(=O)CNC(=O)[C@@H](NC(=O)[C@H](Cc1ccc(F)cc1)NC(=O)CNC(=O)CNC[C@@H](N)Cc1ccccc1)[C@@H](C)O)C(=O)N[C@@H](C)C(=O)N[C@@H](CC(N)=O)C(=O)N[C@@H](CCC(N)=O)C(N)=O` (H-[X1]G[Phe(4-F)]TGARKSARKLANQ-NH2), the EC50 at Nociceptin receptor [7] is 0.813 nM; at Nociceptin receptor [15], 0.479 nM. The figures for the pKb in test [8] and in test [11] were 8.32 and 7.9, respectively. Also, in test [9], the “Log EC50” value is “Agonist”. For the same compound, the Activity entry in [10] was “Agonist”. Also, the Emax result in test [12] and in test [13] was “Agonist” each time. In addition, the Ki at Nociceptin receptor [14] is 0.0479 nM.

On to `C[C@H](NC(=O)CNC(=O)[C@@H](NC(=O)[C@H](Cc1ccccc1)NC(=O)CNC(=O)CNC(=O)CNCc1ccccc1)[C@@H](C)O)C(=O)N[C@@H](CCCN=C(N)N)C(=O)N[C@@H](CCCCN)C(=O)N[C@@H](CO)C(=O)N[C@@H](C)C(=O)N[C@@H](CCCN=C(N)N)C(=O)N[C@@H](CCCCN)C(=O)N[C@@H](CCCN=C(N)N)C(=O)N[C@@H](CCCCN)C(=O)N[C@@H](CC(N)=O)C(=O)N[C@@H](CCC(=O)N(N)N)C(=O)NN`, for which the “Log EC50” value (at Nociceptin receptor [16]; on Nociceptin receptor [17]; in test [3]; in [18]) was “inactive” in each case. The pKb in test [8] turned out to be 6.79; in test [11], 7.24; at Nociceptin receptor [19], 9.13; on Nociceptin receptor [20], 7.11. Also, the Emax entry in test [5] and in test [6] was “inactive” throughout.

`C[C@H](NC(=O)CNC(=O)[C@@H](NC(=O)[C@H](Cc1ccc(F)cc1)NC(=O)CNC(=O)CNC(=O)CNCc1ccccc1)[C@@H](C)O)C(=O)N[C@@H](CCCN=C(N)N)C(=O)N[C@@H](CCCCN)C(=O)N[C@@H](CO)C(=O)N[C@@H](C)C(=O)N[C@@H](CCCN=C(N)N)C(=O)N[C@@H](CCCCN)C(=O)N[C@@H](CCCN=C(N)N)C(=O)N[C@@H](CCCCN)C(=O)N[C@@H](CC(N)=O)C(=O)N[C@@H](CCC(N)=O)C(N)=O`: the EC50 on Nociceptin receptor [21] is 0.407 nM; at Nociceptin receptor [15], 4.9 nM. Besides, the Ki at Nociceptin receptor [14] is 0.0251 nM.

As to `C[C@H](NC(=O)CNC(=O)[C@@H](NC(=O)[C@H](Cc1ccc(F)cc1)NC(=O)CNC(=O)CNC[C@@H](N)Cc1ccccc1)[C@@H](C)O)C(=O)N[C@@H](CCCN=C(N)N)C(=O)N[C@@H](CCCCN)C(=O)N[C@@H](CO)C(=O)N[C@@H](C)C(=O)N[C@@H](CCCN=C(N)N)C(=O)N[C@@H](CCCCN)C(=O)N[C@@H](CCCN=C(N)N)C(=O)N[C@@H](CCCCN)C(=O)N[C@@H](CC(N)=O)C(=O)N[C@@H](CCC(N)=O)C(N)=O` (H-[X1]G[Phe(4-F)]TGARKSARKRKNQ-NH2), the EC50 at Nociceptin receptor [7] is 0.209 nM; on Nociceptin receptor [22], 1.02 nM; on Nociceptin receptor [15] it was 0.302 nM. In addition, the Ki on Nociceptin receptor [14] is 0.02 nM.

As for `CC(C)C[C@H](NC(=O)[C@H](CCCCN)NC(=O)[C@H](CCCN=C(N)N)NC(=O)[C@H](C)NC(=O)[C@H](CO)NC(=O)[C@H](CCCCN)NC(=O)[C@H](CCCN=C(N)N)NC(=O)[C@H](C)NC(=O)CNC(=O)[C@@H](NC(=O)[C@H](Cc1ccccc1)NC(=O)CNC(=O)CNC[C@@H](N)Cc1ccccc1)[C@@H](C)O)C(=O)N[C@@H](C)C(=O)N[C@@H](CC(N)=O)C(=O)N[C@@H](CCC(N)=O)C(N)=O` (H-[X1]GFTGARKSARKLANQ-NH2), the EC50 at Nociceptin receptor [7] is 5.25 nM; at Nociceptin receptor [15] it was 0.759 nM. In addition, the figures for the pKb in test [8] and in test [11] were 6.65 and 7.17, respectively. Moreover, the “Log EC50” value in test [9] was “Agonist”. Besides, the Activity entry in test [10] is “Agonist”. For the same compound, the Emax entry in [12] and in test [13] was “Agonist” each time. Also, the Ki at Nociceptin receptor [14] was 0.129 nM.

For `C[C@H](NC(=O)CNC(=O)[C@@H](NC(=O)[C@H](Cc1ccccc1)NC(=O)CNC(=O)CNC[C@@H](N)Cc1ccccc1)[C@@H](C)O)C(=O)N[C@@H](CCCN=C(N)N)C(=O)N[C@@H](CCCCN)C(=O)N[C@@H](CO)C(=O)N[C@@H](C)C(=O)N[C@@H](CCCN=C(N)N)C(=O)N[C@@H](CCCCN)C(=O)N[C@@H](CCCN=C(N)N)C(=O)N[C@@H](CCCCN)C(=O)N[C@@H](CC(N)=O)C(=O)N[C@@H](CCC(N)=O)C(N)=O` (H-[X1]GFTGARKSARKRKNQ-NH2), the EC50 on Nociceptin receptor [7] was 0.933 nM; at Nociceptin receptor [15], 0.24 nM. Moreover, on Nociceptin receptor [14], the Ki was 0.0316 nM.
